Measured values from the EternaBench riboswitch data.

Tested on: MS2 coat protein
Assay: apparent Kd, MS2 coat protein; higher = weaker binding; RNA-MaP array; FMN 200 µM where present
Outline: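 Stalled E. coli RNA polymerase produced the designs on Illumina sequencing-chip clusters. SNAP-549-labelled MS2 coat protein was added from 0.7 or 1.5 nM, doubling to 3 µM, without and then with constant ligand, in 100 mM Tris-HCl pH 7.5, 80 mM KCl, 4 mM MgCl2, BSA, DTT, yeast tRNA and Tween-20. The apparent Kd is the median of filtered per-cluster fits of green signal normalised to red-channel RNA signal and control-cluster median Fmax.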

[1] = designed as: OFF switch for flavin mononucleotide, no ligand
[2] = ligand present: flavin mononucleotide, designed as: OFF switch for flavin mononucleotide
[3] = designed as: ON switch for flavin mononucleotide, no ligand
[4] = ligand present: flavin mononucleotide, designed as: ON switch for flavin mononucleotide

| Sequence | apparent Kd [1] | apparent Kd [2] | apparent Kd [3] | apparent Kd [4] |
| --- | --- | --- | --- | --- |
| GACUGUCUAGGAUAUGCGACGUUUUACAUGAGGAUCACCCAUGUUGUCUGCGUGUGUGUGGCAGAAGGAGACAAAC | 13 nM | 19.9 nM |  |  |
| CGAGAUCUUGAGAAGGCAUAAUAUAUAAUACCACAUGUUUACAUGAGGAUCACCCAUGUUUCCUAUGAGGAUAUCAGGAUUUCG | 20.9 nM | 17.1 nM |  |  |
| GAGCUAUGAGGAUAUGCAUAUAUACGGUUUCGUGUGGUACUACAUGAGGAUCACCCAUGUAGAAGGCGUGGCUG | 17.7 nM | 15.1 nM |  |  |
| ACAUGAGGAUCACCCAUGUUGAAUUAGGAUAUUUGACUGCACAUGAGGUUCUCCCAUGUUCAACCGGAGAAGGGAUUAAUAAUU |  |  | 318 nM | 132 nM |
| GGCGGUUUACAAGGAUAUUAGAAACAGACCAAAUAAGAAGGUGUUAUCUGGCAAUGCGAAAGCAGACAUGAGGAUCACCCAUGU |  |  | 58.3 nM | 57.1 nM |
| UCCACUGCUGAGAAGGGAUACGGCUGGGUCGCAUCAGGAUAUCGAUACAGUGCAGCAUGAGGACAUGAGGAUCACCCAUGUGUG |  |  | 81 nM | 27 nM |
| UGGUACUAGGGAGGAUAUGGGAAGAUACAUGAGGAUCACCCAUGUUUAAGAAUGCCGAGAGGCAACUAGAAGGCGCUAGUACCU |  |  | 710 nM | 90.9 nM |
| GGAUCCUUCACAGGAUAUGCUGGACUUUGUCCAGCAGAAGGGUGAACAUGAGGAUCACCCAUGUAUUGGAUCCAUAUAUUUAAU |  |  | 897 nM | 56.1 nM |
| GGAGGAGGAGUGAGGAUAUGGUGGUGGAAACACCACCAGAAGGCACAUGAGGAUCACCCAUGUGAAGAAGAGAA | 18.9 nM | 24.9 nM |  |  |
| GAUUGACAUGAGGAUCACCCAUGUGAGGAUAUCGGCCGGACCUUGUUAGCUUCCACCGCGAGAAGGCACAUCGG | 19.7 nM | 21.3 nM |  |  |
| CACGUCCUCACAGGAUAUGCUGGACUUUGUCCAGCAGAAGGGUGAAAACAUGAGGAUCACCCAUGUAGGACGUGUAUAUUUAAU |  |  | 1020 nM | 125 nM |
| GUCUCGAUGUAGAAGGCCGCGUCCGGCUCACGCGGAGGAUAUACAUGAGGAUCACCCAUGUGUCUGUGGCUUAUAUGUUACGGA | 70.8 nM | 68.3 nM |  |  |
| GAAUAAUUGAUCCAAUAUAACAACAUGAGGAUCACCCAUGUGCAGGAUAUCGUAUUUAUUAUAUACGAGAAGGGCAAGAACUGU | 343 nM | 475 nM |  |  |
| CGCAUGCGUAGAAUUAGCAGCUGACAGGAUAUGACAUGAGGAUCACCCAUGUGAAUUAAGAAGAGUCAGAAGGGUCACGAUGCG | 9.98 nM | 9.98 nM |  |  |
| CACGGAUAGUAGAAGGGUGACAUGAGGAUCACCCAUGUACUUAUGUAGGUAUUACUAUAUAAUUCACAGGAUAUACUAUCCGUG |  |  | 794 nM | 90.3 nM |
| UGUCGGAGCAGAGGAUAUUACAUGAGGAUCACCCAUGUAUGAACCAAUAGCUGGAAACAGCAAUGAAAGAAGGCUGCUCCGACA | 5.38 nM | 5.13 nM |  |  |
| CCUGUACAUGAGGAUCACCCAUGUUAGGAUAUCUCGCCGUCGGCUUGCCGACGGUAUUAGAGAAGGGACAAGGG | 32.3 nM | 37.6 nM |  |  |
| UGGUACAUCGGAGGAUAUCAUGUAUAGACAUGAGGAUCACCCAUGUCGUACGAGAGUACGGAGAUUGAGAAGGCCGAUGUACCU |  |  | 21 nM | 16.6 nM |
| AAUUAUUGAUGAGGAUAUUGUGGUGAAACACGACAAGAAGGCAUUAUUCACAUGAGGAUCACCCAUGUGAGCCUGGUGCAUAUA | 15.5 nM | 13.8 nM |  |  |
| CCACGGCACUCGUUGGUACGGGCAGAGGAUAUCGACAUGAGGAUCACCCAUGUGGAUGUAUAUGUCGAGAAGGCUGAUUCGUCU | 44 nM | 197 nM |  |  |
| GAAUAUUCGUGGUACAUGAGGAUCACCCAUGUGUCUUUACAUGAGGAUAUGGAUUCUAAUUGGAUCCAGAAGGCAUGAAUAUUC |  |  | 75.5 nM | 31.2 nM |
| UCUGCCGCCGUGAGGAUAUGCCCGCGAAAACGCGGGCAGAAGGCACAUGAGGAUCACCCAUGUCCCGCGGUUUU | 16.1 nM | 36.7 nM |  |  |
| UGAACAAUGUAGAAGGCCCAUAUUUAUAUAUAGGGAGGAUAUACAUGAGGAUCACCCAUGUAAAGAGCAAGAGGAUUUGACAGA | 10.4 nM | 22.2 nM |  |  |
| GUGAACCGUAGGUCGCUGGCUGCACAGGAUAUGAAGGCGUACAUGAGGAUCACCCAUGUUCCCUAUCAGAAGGGUGACAGGAAA |  |  | 14.8 nM | 8.85 nM |
| ACAUGAGGAUCACCCAUGUUAUCUGGGACUUCAAUUAUUUCUAGAAGGCUGUUUACUUGUUAGUCAGAGGAUAUAGAAUUAAAU | 31.1 nM | 32.3 nM |  |  |
| AUCCAGCGAGGAUAUACAUAGUUUUUUUCGUUUUGUCUCGAACAUGAGGAUCACCCAUGUAGAAGGUGCUUCAC | 72.5 nM | 67.2 nM |  |  |
| UGGUACAUGGGAGGAUAUGGGUAGAUAACAUGAGGAUCACCCAUGUUAAGAAAUGCCGAAAGGCACUAGAAGGCCCAUGUACCU |  |  | 637 nM | 46.7 nM |
| AAACACGGACAUGAGGAUCACCCAUGUGGCGAAAGCCUUGGGAGAAGGCCGAUAGCAAAGCUAUCGGAGGAUAUUCAUACCGUG |  |  | 1200 nM | 61 nM |
